Measurements from ChEMBL document CHEMBL5724801, “EUbOPEN Chemogenomics Library - Multiplex” (2024).
“And” between values parts separate entries of the source, which are not always exact repeats. Equal values may be shown once.

Tested on: U2OS
Assay: Multiplex assay against U2OS
Format: toxicity, cell-based
Settings: human, 12 h, 1 µM, compound concentration 1 uM
Method in brief: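 With compound added, live cells were imaged on a CQ1 microscope at 37°C and 5% CO2; staining with Hoechst33342, BioTracker Green Microtubule Cytoskeleton Dye, MitoTracker Red and Annexin V Alexa Fluor 680 had been done at seeding. The CellPathfinder machine-learning gating scheme split cells into Hoechst high-intensity objects or normal cells, normal cells into healthy, pyknosed or fragmented nuclei, and pyknosed cells into mitotic or apoptotic. The tubulin, mitochondrial-mass and membrane-permeability phenotypes are per cents of healthy-nucleus cells.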

SMILES | Population Apoptotic (%) | Population Fragmented Nuclei (%) | Population Healthy Nuclei (%) | Population Hoechst High Intensity Objects (%) | Population Membrane Permeable-Phenotype (%) | Population Mitotic Cells (%) | Population Normal (%) | Population Pyknosed Nuclei (%) | Population Tubulin-Different-Phenotype (%) | Total Cell Count
Cc1[nH]nc2ccc(-c3cncc(OCC(N)Cc4c[nH]c5ccccc45)c3)cc12 (stereo not given) | 44.72% and 48.45% | 8.59% and 11.33% | 46.81% and 24% | 0% | 2.37% and 0% | 55.28% and 51.55% | 100% | 44.6% and 64.67% | 4.73% and 0% | 361 and 150
Cc1ccc(-c2ccc(F)cc2COc2ccc(CCC(=O)O)cc2)cc1 | 75% and 100% | 22% and 17% | 71% and 74% | 2% |  | 25% and 0% | 97% |  |  | 277 and 135
Cn1ncnc1COc1nn2c(-c3cc(F)ccc3F)nnc2cc1C(C)(C)C | 55.26% and 53.85% | 0.89% and 4.24% | 90.6% and 80% | 0% |  | 44.74% and 46.15% | 100% | 8.5% and 15.76% | 1.23% and 0.76% | 447 and 165
O=C1CSC(=O)N1C(CCc1ccncc1)COc1ccc(-c2cccc([N+](=O)[O-])c2)cc1 (stereo not given) | 46.67% and 30.43% | 1.68% and 1.25% | 91.11% and 84.38% | 0% and 0.62% | 0.26% and 4.44% | 53.33% and 69.57% | 100% and 99.38% | 7.21% and 14.37% | 1.58% and 2.22% | 416 and 161

Same assay, conditions: human, 12 h, 1 µM, compound concentration 1 uM

SMILES | Population Mitochondria Different-Phenotype (%)
Cc1ccc(-c2ccc(F)cc2COc2ccc(CCC(=O)O)cc2)cc1 | 3% and 0%
Cn1ncnc1COc1nn2c(-c3cc(F)ccc3F)nnc2cc1C(C)(C)C | 0% and 7.58%
O=C1CSC(=O)N1C(CCc1ccncc1)COc1ccc(-c2cccc([N+](=O)[O-])c2)cc1 (stereo not given) | 0.26% and 9.63%

Same assay, conditions: human, 12 h, 10 µM, compound concentration 10 uM

SMILES | Population Apoptotic (%) | Population Fragmented Nuclei (%) | Population Healthy Nuclei (%) | Population Hoechst High Intensity Objects (%) | Population Membrane Permeable-Phenotype (%) | Population Mitochondria Different-Phenotype (%) | Population Mitotic Cells (%) | Population Normal (%) | Population Pyknosed Nuclei (%) | Population Tubulin-Different-Phenotype (%)
Cc1[nH]nc2ccc(-c3cncc(OCC(N)Cc4c[nH]c5ccccc45)c3)cc12 (stereo not given) | 65.77% and 68.92% | 11.37% and 8.4% | 2.49% and 6.87% | 0% | 0% and 22.22% | 35.71% and 55.56% | 34.23% and 31.08% | 100% | 86.15% and 84.73% | 42.86% and 33.33%
Cc1ccc(-c2ccc(F)cc2COc2ccc(CCC(=O)O)cc2)cc1 | 75% and 83% | 31% and 14% | 61% and 75% | 1% and 2% |  | 2% | 25% and 16% | 98% and 97% |  | 
Cn1ncnc1COc1nn2c(-c3cc(F)ccc3F)nnc2cc1C(C)(C)C | 36.84% and 41.18% | 1.2% and 0.65% | 87.43% and 88.24% | 0% |  |  | 63.16% and 58.82% | 100% | 11.38% and 11.11% | 1.71% and 1.48%
O=C1CSC(=O)N1C(CCc1ccncc1)COc1ccc(-c2cccc([N+](=O)[O-])c2)cc1 (stereo not given) | 42.24% and 24.39% | 2.2% and 3.42% | 69.51% and 68.49% | 0.24% and 0% | 53.68% and 77% | 42.11% and 86% | 57.76% and 75.61% | 99.76% and 100% | 28.29% and 28.08% | 96.84% and 85%

Same assay, conditions: human, 12 h, 10 µM, compound concentration 10 uM

SMILES | Total Cell Count
Cc1[nH]nc2ccc(-c3cncc(OCC(N)Cc4c[nH]c5ccccc45)c3)cc12 (stereo not given) | 563 and 262
Cc1ccc(-c2ccc(F)cc2COc2ccc(CCC(=O)O)cc2)cc1 | 238 and 123
Cn1ncnc1COc1nn2c(-c3cc(F)ccc3F)nnc2cc1C(C)(C)C | 334 and 153
O=C1CSC(=O)N1C(CCc1ccncc1)COc1ccc(-c2cccc([N+](=O)[O-])c2)cc1 (stereo not given) | 411 and 146

Same assay, conditions: human, 24 h, 1 µM, compound concentration 1 uM

SMILES | Population Apoptotic (%) | Population Fragmented Nuclei (%) | Population Healthy Nuclei (%) | Population Hoechst High Intensity Objects (%) | Population Membrane Permeable-Phenotype (%) | Population Mitotic Cells (%) | Population Normal (%) | Population Pyknosed Nuclei (%) | Population Tubulin-Different-Phenotype (%) | Total Cell Count
Cc1[nH]nc2ccc(-c3cncc(OCC(N)Cc4c[nH]c5ccccc45)c3)cc12 (stereo not given) | 64.71% and 80.2% | 9.73% and 13.51% | 38.6% and 18.24% | 0% | 3.15% and 3.7% | 35.29% and 19.8% | 100% | 51.67% and 68.24% | 2.36% and 7.41% | 329 and 148
Cc1ccc(-c2ccc(F)cc2COc2ccc(CCC(=O)O)cc2)cc1 | 90% and 100% | 21% and 20% | 69% and 70% | 2% and 1% |  | 10% and 0% | 97% and 98% |  |  | 340 and 175
Cn1ncnc1COc1nn2c(-c3cc(F)ccc3F)nnc2cc1C(C)(C)C | 33.9% and 52.63% | 0.96% and 3.02% | 89.63% and 77.89% | 0% |  | 66.1% and 47.37% | 100% | 9.41% and 19.1% | 0.53% and 0.65% | 
O=C1CSC(=O)N1C(CCc1ccncc1)COc1ccc(-c2cccc([N+](=O)[O-])c2)cc1 (stereo not given) | 40.38% and 40% | 0.93% and 1.52% | 89.44% and 80.81% | 0.18% and 0% | 0.62% and 1.88% | 59.62% and 60% | 99.82% and 100% | 9.63% and 17.68% | 1.45% and 0.62% | 541 and 198

Same assay, conditions: human, 24 h, 1 µM, compound concentration 1 uM

SMILES | Population Mitochondria Different-Phenotype (%)
Cc1ccc(-c2ccc(F)cc2COc2ccc(CCC(=O)O)cc2)cc1 | 2% and 0%
Cn1ncnc1COc1nn2c(-c3cc(F)ccc3F)nnc2cc1C(C)(C)C | 0% and 7.74%
O=C1CSC(=O)N1C(CCc1ccncc1)COc1ccc(-c2cccc([N+](=O)[O-])c2)cc1 (stereo not given) | 0.41% and 10%

Same assay, conditions: human, 24 h, 10 µM, compound concentration 10 uM

SMILES | Population Apoptotic (%) | Population Fragmented Nuclei (%) | Population Healthy Nuclei (%) | Population Hoechst High Intensity Objects (%) | Population Mitochondria Different-Phenotype (%) | Population Mitotic Cells (%) | Population Normal (%) | Population Pyknosed Nuclei (%) | Population Tubulin-Different-Phenotype (%) | Total Cell Count
Cc1[nH]nc2ccc(-c3cncc(OCC(N)Cc4c[nH]c5ccccc45)c3)cc12 (stereo not given) | 93.93% and 93.15% | 7.63% and 5.95% | 4.33% and 7.14% | 0% | 17.65% and 50% | 6.07% and 6.85% | 100% | 88.04% and 86.9% | 35.29% and 16.67% | 393 and 168
Cc1ccc(-c2ccc(F)cc2COc2ccc(CCC(=O)O)cc2)cc1 | 94% and 93% | 26% and 22% | 67% | 1% and 2% | 3% and 4% | 5% and 6% | 98% and 97% |  |  | 295 and 160
Cn1ncnc1COc1nn2c(-c3cc(F)ccc3F)nnc2cc1C(C)(C)C | 30.77% and 47.83% | 1.81% and 3.66% | 86.39% and 84.29% | 0% and 0.52% | 0% and 3.73% | 69.23% and 52.17% | 100% and 99.48% | 11.79% and 12.04% | 2.62% and 1.24% | 441 and 192
O=C1CSC(=O)N1C(CCc1ccncc1)COc1ccc(-c2cccc([N+](=O)[O-])c2)cc1 (stereo not given) | 50% and 31.58% | 2.96% and 3.38% | 68.34% and 70.95% | 0.23% and 0% |  | 50% and 68.42% | 99.77% and 100% | 28.7% and 25.68% | 96.67% and 89.52% | 440 and 148

Same assay, conditions: human, 24 h, 10 µM, compound concentration 10 uM

SMILES | Population Membrane Permeable-Phenotype (%)
O=C1CSC(=O)N1C(CCc1ccncc1)COc1ccc(-c2cccc([N+](=O)[O-])c2)cc1 (stereo not given) | 43% and 73.33%

Same assay, conditions: human, 48 h, 1 µM, compound concentration 1 uM

SMILES | Population Apoptotic (%) | Population Fragmented Nuclei (%) | Population Healthy Nuclei (%) | Population Hoechst High Intensity Objects (%) | Population Mitochondria Different-Phenotype (%) | Population Mitotic Cells (%) | Population Normal (%) | Population Pyknosed Nuclei (%) | Population Tubulin-Different-Phenotype (%) | Total Cell Count
Cc1[nH]nc2ccc(-c3cncc(OCC(N)Cc4c[nH]c5ccccc45)c3)cc12 (stereo not given) | 73.68% and 85.57% | 8.46% and 13.19% | 34.14% and 19.44% | 0% | 1.77% and 10.71% | 26.32% and 14.43% | 100% | 57.4% and 67.36% | 5.31% and 0% | 331 and 144
Cc1ccc(-c2ccc(F)cc2COc2ccc(CCC(=O)O)cc2)cc1 | 89% and 95% | 17% and 15% | 74% and 75% | 2% | 2% | 10% and 5% | 97% |  |  | 487 and 242
Cn1ncnc1COc1nn2c(-c3cc(F)ccc3F)nnc2cc1C(C)(C)C | 43.96% and 63.41% | 3.06% and 2.48% | 88.51% and 84.83% | 0% and 0.31% | 0% and 6.93% | 56.04% and 36.59% | 100% and 99.69% | 8.43% and 12.69% | 1.05% and 0.73% | 
O=C1CSC(=O)N1C(CCc1ccncc1)COc1ccc(-c2cccc([N+](=O)[O-])c2)cc1 (stereo not given) | 43.9% and 44.68% | 2.54% and 3.2% | 89.11% and 83.14% | 0% | 0.34% and 6.64% | 56.1% and 55.32% | 100% | 8.34% and 13.66% | 1.94% and 1.75% | 983 and 344

Same assay, conditions: human, 48 h, 1 µM, compound concentration 1 uM

SMILES | Population Membrane Permeable-Phenotype (%)
O=C1CSC(=O)N1C(CCc1ccncc1)COc1ccc(-c2cccc([N+](=O)[O-])c2)cc1 (stereo not given) | 1.6% and 1.75%

Same assay, conditions: human, 48 h, 10 µM, compound concentration 10 uM

SMILES | Population Apoptotic (%) | Population Fragmented Nuclei (%) | Population Healthy Nuclei (%) | Population Hoechst High Intensity Objects (%) | Population Membrane Permeable-Phenotype (%) | Population Mitochondria Different-Phenotype (%) | Population Mitotic Cells (%) | Population Normal (%) | Population Pyknosed Nuclei (%) | Population Tubulin-Different-Phenotype (%)
Cc1[nH]nc2ccc(-c3cncc(OCC(N)Cc4c[nH]c5ccccc45)c3)cc12 (stereo not given) | 96.14% and 98.84% | 9.73% and 10.67% | 29.2% and 32% | 0% | 12.12% and 29.17% | 23.23% and 35.42% | 3.86% and 1.16% | 100% | 61.06% and 57.33% | 14.14% and 16.67%
Cc1ccc(-c2ccc(F)cc2COc2ccc(CCC(=O)O)cc2)cc1 | 87% and 88% | 21% and 16% | 70% and 72% | 2% and 1% |  | 3% | 12% and 11% | 97% and 98% |  | 
Cn1ncnc1COc1nn2c(-c3cc(F)ccc3F)nnc2cc1C(C)(C)C | 56.04% and 51.22% | 2.31% and 1.96% | 87.15% and 84.64% | 0% |  | 0.13% and 5.41% | 43.96% and 48.78% | 100% | 10.53% and 13.4% | 1.86% and 1.54%
O=C1CSC(=O)N1C(CCc1ccncc1)COc1ccc(-c2cccc([N+](=O)[O-])c2)cc1 (stereo not given) | 60.54% and 58.93% | 4.41% and 4.12% | 68.57% and 62.94% | 0.18% and 0% | 31.1% and 67.29% |  | 39.46% and 41.07% | 99.82% and 100% | 27.02% and 32.94% | 82.84% and 74.77%

Same assay, conditions: human, 48 h, 10 µM, compound concentration 10 uM

SMILES | Total Cell Count
Cc1[nH]nc2ccc(-c3cncc(OCC(N)Cc4c[nH]c5ccccc45)c3)cc12 (stereo not given) | 339 and 150
Cc1ccc(-c2ccc(F)cc2COc2ccc(CCC(=O)O)cc2)cc1 | 421 and 236
Cn1ncnc1COc1nn2c(-c3cc(F)ccc3F)nnc2cc1C(C)(C)C | 864 and 306
